# Source: ChEMBL document CHEMBL1154243, “Chemical Constituents of the Roots of Euphorbia micractina” (J Nat Prod, 2009)
# Activity calls are given as the source filed them. The rule behind the calls is not given here.
# Biological target: T1, Tyrosine-protein phosphatase non-receptor type 1 (Homo sapiens) (UniProt P18031)
# T1 sequence (whole entry): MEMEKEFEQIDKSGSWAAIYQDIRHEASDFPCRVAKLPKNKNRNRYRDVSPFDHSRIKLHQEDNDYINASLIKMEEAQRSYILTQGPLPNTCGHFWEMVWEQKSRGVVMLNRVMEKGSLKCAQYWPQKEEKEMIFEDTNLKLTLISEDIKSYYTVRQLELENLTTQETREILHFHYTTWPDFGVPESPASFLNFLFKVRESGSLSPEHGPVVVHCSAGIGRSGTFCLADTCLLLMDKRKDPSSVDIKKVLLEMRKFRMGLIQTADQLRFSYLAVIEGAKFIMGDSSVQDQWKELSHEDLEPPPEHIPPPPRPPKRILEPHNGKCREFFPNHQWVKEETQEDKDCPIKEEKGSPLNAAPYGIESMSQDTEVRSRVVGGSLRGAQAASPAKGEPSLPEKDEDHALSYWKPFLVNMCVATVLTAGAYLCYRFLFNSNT
# Experiment: Inhibition of GST-tagged human PTP1B
# Conditions: not given
row,SMILES,inhibition
1,CC[C@H](CC[C@@H](C)[C@H]1CC[C@H]2[C@@H]3CC=C4C[C@@H](O)CC[C@]4(C)[C@H]3CC[C@]12C)C(C)C,inactive
2,C/C1=C\[C@@H]2[C@H](CC[C@@]3(C)O[C@@H]3[C@H]3[C@@H](O)[C@@H](C)C[C@]3(OC(=O)/C=C/c3ccccc3)C1=O)C2(C)C [JOLKINOL B],inactive
3,C=C(C)[C@H](O)CC[C@H](C)[C@@H]1CC[C@]2(C)C3=CC[C@H]4C(C)(C)[C@@H](O)CC[C@]4(C)C3=CC[C@@]12C,inactive
4,CC(=O)O[C@H]1CC[C@@]2(C)[C@@H]3C[C@@H]4OC(=O)C(C)=C4C=C3CC[C@@H]2C1(C)C,inactive
5,C[C@@H](C/C=C/C(C)(C)OO)[C@@H]1CC[C@]2(C)C3=C(C(=O)C[C@@]12C)[C@@]1(C)CC[C@H](O)C(C)(C)[C@@H]1CC3=O,inactive
6,COc1ccc(C(=O)OCCc2ccc(O)cc2)cc1,inactive
7,C/C1=C\[C@@H]2[C@H](CC[C@@]3(C)O[C@@H]3[C@H]3[C@@H](O)[C@@H](C)C[C@]3(OC(=O)c3ccccc3)C1=O)C2(C)C,inactive
8,C[C@@H](C/C=C/C(C)(C)OO)[C@@H]1CC[C@]2(C)C3=C(CC[C@@]12C)[C@@]1(C)CC[C@H](O)C(C)(C)[C@@H]1CC3=O,inactive
9,CCCCC/C=C/C=C\C(=O)O[C@H]1C(C)=C[C@]23C(=O)[C@@H](C=C(COC(C)=O)[C@@H](O)[C@]12O)[C@H]1[C@@H](C[C@H]3C)C1(C)C,inactive
10,CCCCCCCCCCCCCCCCCCCCCCCCCCCCCCO,inactive
11,C=C(C)[C@H](CC[C@H](C)[C@@H]1CC[C@]2(C)C3=C(CC[C@@]12C)[C@@]1(C)CC[C@H](O)C(C)(C)[C@@H]1CC3=O)OO,inactive
12,O=C(O)/C=C/c1ccccc1,inactive
13,CC1=C2C=C3CC[C@@H]4C(C)(C)[C@@H](O)CC[C@@]4(C)[C@@H]3C[C@H]2OC1=O,inactive
14,C=C(C)[C@H](CC[C@@H](C)[C@@H]1CC[C@]2(C)C3=C(CC[C@@]12C)[C@@]1(C)CC[C@H](O)C(C)(C)[C@@H]1CC3=O)OO,inactive
15,C=C(C)[C@H](O)CC[C@H](C)[C@@H]1CC[C@]2(C)C3=C(CC[C@@]12C)[C@@]1(C)CC[C@H](O)C(C)(C)[C@@H]1CC3,inactive
16,CC1=C2C=C3CC[C@@H]4C(C)(C)C(=O)CC[C@@]4(C)[C@@H]3C[C@H]2OC1=O,inactive
17,CC(=O)O[C@]12C[C@H](C)[C@H](O)[C@@H]1/C=C(\C)CC[C@H]1[C@@H](/C=C(\C)C2=O)C1(C)C,inactive
18,C=C(C)[C@@H](CC[C@H](C)[C@@H]1CC[C@]2(C)C3=C(CC[C@@]12C)[C@@]1(C)CC[C@H](O)C(C)(C)[C@@H]1CC3=O)OO,inactive
19,COc1cc2ccc(=O)oc2cc1O,inactive
20,C[C@H]1[C@H](C)CC[C@]2(CO)CC[C@]3(C)C(=CC[C@@H]4[C@@]5(C)CC[C@H](O)C(C)(C)[C@@H]5CC[C@]43C)[C@H]12,inactive
21,CC1=C2C=C3CC[C@@H]4C(C)(C)[C@H](O)CC[C@@]4(C)[C@@H]3C[C@H]2OC1=O,inactive
22,CCCCCCCCCCCCCCCC(=O)OCC(O)CO (stereo not given),inactive
23,C=C(C)[C@@H]1CC[C@]2(CO)CC[C@]3(C)[C@H](CC[C@@H]4[C@@]5(C)CC[C@H](O)C(C)(C)[C@@H]5CC[C@]43C)[C@@H]12 [BETULIN],inactive
24,CC1(C)CC[C@]2(CO)CC[C@]3(C)C(=CC[C@@H]4[C@@]5(C)CC[C@H](O)C(C)(C)[C@@H]5CC[C@]43C)[C@@H]2C1,inactive
25,CCCCCCCCCC/C=C\CCCCCC(=O)OC(CO)CO,inactive

# Test system: A2780
# Experiment: Cytotoxicity against human A2780 cells after 4 days by MTT assay
# Format: functional, cell-based
# Conditions: not given
row,SMILES,Activity
1,CC[C@H](CC[C@@H](C)[C@H]1CC[C@H]2[C@@H]3CC=C4C[C@@H](O)CC[C@]4(C)[C@H]3CC[C@]12C)C(C)C,inactive
2,C/C1=C\[C@@H]2[C@H](CC[C@@]3(C)O[C@@H]3[C@H]3[C@@H](O)[C@@H](C)C[C@]3(OC(=O)/C=C/c3ccccc3)C1=O)C2(C)C [JOLKINOL B],inactive
3,C=C(C)[C@H](O)CC[C@H](C)[C@@H]1CC[C@]2(C)C3=CC[C@H]4C(C)(C)[C@@H](O)CC[C@]4(C)C3=CC[C@@]12C,inactive
4,CC(=O)O[C@H]1CC[C@@]2(C)[C@@H]3C[C@@H]4OC(=O)C(C)=C4C=C3CC[C@@H]2C1(C)C,inactive
5,C[C@@H](C/C=C/C(C)(C)OO)[C@@H]1CC[C@]2(C)C3=C(C(=O)C[C@@]12C)[C@@]1(C)CC[C@H](O)C(C)(C)[C@@H]1CC3=O,inactive
6,COc1ccc(C(=O)OCCc2ccc(O)cc2)cc1,inactive
7,C/C1=C\[C@@H]2[C@H](CC[C@@]3(C)O[C@@H]3[C@H]3[C@@H](O)[C@@H](C)C[C@]3(OC(=O)c3ccccc3)C1=O)C2(C)C,inactive
8,C[C@@H](C/C=C/C(C)(C)OO)[C@@H]1CC[C@]2(C)C3=C(CC[C@@]12C)[C@@]1(C)CC[C@H](O)C(C)(C)[C@@H]1CC3=O,inactive
9,CCCCC/C=C/C=C\C(=O)O[C@H]1C(C)=C[C@]23C(=O)[C@@H](C=C(COC(C)=O)[C@@H](O)[C@]12O)[C@H]1[C@@H](C[C@H]3C)C1(C)C,inactive
10,CCCCCCCCCCCCCCCCCCCCCCCCCCCCCCO,inactive
11,C=C(C)[C@H](CC[C@H](C)[C@@H]1CC[C@]2(C)C3=C(CC[C@@]12C)[C@@]1(C)CC[C@H](O)C(C)(C)[C@@H]1CC3=O)OO,inactive
12,O=C(O)/C=C/c1ccccc1,inactive
13,CC1=C2C=C3CC[C@@H]4C(C)(C)[C@@H](O)CC[C@@]4(C)[C@@H]3C[C@H]2OC1=O,inactive
14,C=C(C)[C@H](CC[C@@H](C)[C@@H]1CC[C@]2(C)C3=C(CC[C@@]12C)[C@@]1(C)CC[C@H](O)C(C)(C)[C@@H]1CC3=O)OO,inactive
15,C=C(C)[C@H](O)CC[C@H](C)[C@@H]1CC[C@]2(C)C3=C(CC[C@@]12C)[C@@]1(C)CC[C@H](O)C(C)(C)[C@@H]1CC3,inactive
16,CC1=C2C=C3CC[C@@H]4C(C)(C)C(=O)CC[C@@]4(C)[C@@H]3C[C@H]2OC1=O,inactive
17,CC(=O)O[C@]12C[C@H](C)[C@H](O)[C@@H]1/C=C(\C)CC[C@H]1[C@@H](/C=C(\C)C2=O)C1(C)C,inactive
18,C=C(C)[C@@H](CC[C@H](C)[C@@H]1CC[C@]2(C)C3=C(CC[C@@]12C)[C@@]1(C)CC[C@H](O)C(C)(C)[C@@H]1CC3=O)OO,inactive
19,COc1cc2ccc(=O)oc2cc1O,inactive
20,C[C@H]1[C@H](C)CC[C@]2(CO)CC[C@]3(C)C(=CC[C@@H]4[C@@]5(C)CC[C@H](O)C(C)(C)[C@@H]5CC[C@]43C)[C@H]12,inactive
21,CC1=C2C=C3CC[C@@H]4C(C)(C)[C@H](O)CC[C@@]4(C)[C@@H]3C[C@H]2OC1=O,inactive
22,CCCCCCCCCCCCCCCC(=O)OCC(O)CO (stereo not given),inactive
23,CC1(C)CC[C@]2(CO)CC[C@]3(C)C(=CC[C@@H]4[C@@]5(C)CC[C@H](O)C(C)(C)[C@@H]5CC[C@]43C)[C@@H]2C1,inactive
24,CCCCCCCCCC/C=C\CCCCCC(=O)OC(CO)CO,inactive

# Same assay, conditions: A2780, 96 h
row,SMILES,IC50 [µM]
1,C=C(C)[C@@H]1CC[C@]2(CO)CC[C@]3(C)[C@H](CC[C@@H]4[C@@]5(C)CC[C@H](O)C(C)(C)[C@@H]5CC[C@]43C)[C@@H]12 [BETULIN],6.1

# Test system: Human immunodeficiency virus 1
# Experiment: Antiviral activity against HIV-1 NL4-3 expressing VSV-G envelope infected in human 293T cells assessed as inhibition of viral replication after 48 hrs by Luciferase reporter gene assay
# Format: functional, organism-based
# Conditions: not given
# Method in brief: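 VSV-G-pseudotyped, env-deficient pNL4-3.luc.R-E- virions made by calcium phosphate cotransfection of 293 cells, then filtered. Virions quantified by p24 ELISA and diluted to 0.2 ng p24/mL. Compounds added 15 min before virus, with solvent-only blank. Luciferase in lysates read 48 h post-infection. Zidovudine served as positive control.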
SMILES,Activity,inhibition
CC[C@H](CC[C@@H](C)[C@H]1CC[C@H]2[C@@H]3CC=C4C[C@@H](O)CC[C@]4(C)[C@H]3CC[C@]12C)C(C)C,inactive,–
C=C(C)[C@H](O)CC[C@H](C)[C@@H]1CC[C@]2(C)C3=CC[C@H]4C(C)(C)[C@@H](O)CC[C@]4(C)C3=CC[C@@]12C,–,inactive
CC(=O)O[C@H]1CC[C@@]2(C)[C@@H]3C[C@@H]4OC(=O)C(C)=C4C=C3CC[C@@H]2C1(C)C,inactive,–
C[C@@H](C/C=C/C(C)(C)OO)[C@@H]1CC[C@]2(C)C3=C(C(=O)C[C@@]12C)[C@@]1(C)CC[C@H](O)C(C)(C)[C@@H]1CC3=O,–,inactive
COc1ccc(C(=O)OCCc2ccc(O)cc2)cc1,inactive,–
C/C1=C\[C@@H]2[C@H](CC[C@@]3(C)O[C@@H]3[C@H]3[C@@H](O)[C@@H](C)C[C@]3(OC(=O)c3ccccc3)C1=O)C2(C)C,inactive,–
C[C@@H](C/C=C/C(C)(C)OO)[C@@H]1CC[C@]2(C)C3=C(CC[C@@]12C)[C@@]1(C)CC[C@H](O)C(C)(C)[C@@H]1CC3=O,–,inactive
CCCCC/C=C/C=C\C(=O)O[C@H]1C(C)=C[C@]23C(=O)[C@@H](C=C(COC(C)=O)[C@@H](O)[C@]12O)[C@H]1[C@@H](C[C@H]3C)C1(C)C,inactive,–
CCCCCCCCCCCCCCCCCCCCCCCCCCCCCCO,inactive,–
C=C(C)[C@H](CC[C@H](C)[C@@H]1CC[C@]2(C)C3=C(CC[C@@]12C)[C@@]1(C)CC[C@H](O)C(C)(C)[C@@H]1CC3=O)OO,–,inactive
O=C(O)/C=C/c1ccccc1,inactive,–
CC1=C2C=C3CC[C@@H]4C(C)(C)[C@@H](O)CC[C@@]4(C)[C@@H]3C[C@H]2OC1=O,inactive,–
C=C(C)[C@H](CC[C@@H](C)[C@@H]1CC[C@]2(C)C3=C(CC[C@@]12C)[C@@]1(C)CC[C@H](O)C(C)(C)[C@@H]1CC3=O)OO,–,inactive
C=C(C)[C@H](O)CC[C@H](C)[C@@H]1CC[C@]2(C)C3=C(CC[C@@]12C)[C@@]1(C)CC[C@H](O)C(C)(C)[C@@H]1CC3,–,inactive
CC1=C2C=C3CC[C@@H]4C(C)(C)C(=O)CC[C@@]4(C)[C@@H]3C[C@H]2OC1=O,inactive,–
CC(=O)O[C@]12C[C@H](C)[C@H](O)[C@@H]1/C=C(\C)CC[C@H]1[C@@H](/C=C(\C)C2=O)C1(C)C,inactive,–
C=C(C)[C@@H](CC[C@H](C)[C@@H]1CC[C@]2(C)C3=C(CC[C@@]12C)[C@@]1(C)CC[C@H](O)C(C)(C)[C@@H]1CC3=O)OO,–,inactive
COc1cc2ccc(=O)oc2cc1O,inactive,–
C[C@H]1[C@H](C)CC[C@]2(CO)CC[C@]3(C)C(=CC[C@@H]4[C@@]5(C)CC[C@H](O)C(C)(C)[C@@H]5CC[C@]43C)[C@H]12,inactive,–
CC1=C2C=C3CC[C@@H]4C(C)(C)[C@H](O)CC[C@@]4(C)[C@@H]3C[C@H]2OC1=O,inactive,–
CCCCCCCCCCCCCCCC(=O)OCC(O)CO (stereo not given),inactive,–
C=C(C)[C@@H]1CC[C@]2(CO)CC[C@]3(C)[C@H](CC[C@@H]4[C@@]5(C)CC[C@H](O)C(C)(C)[C@@H]5CC[C@]43C)[C@@H]12 [BETULIN],inactive,–
CC1(C)CC[C@]2(CO)CC[C@]3(C)C(=CC[C@@H]4[C@@]5(C)CC[C@H](O)C(C)(C)[C@@H]5CC[C@]43C)[C@@H]2C1,inactive,–
CCCCCCCCCC/C=C\CCCCCC(=O)OC(CO)CO,inactive,–

# Same assay, conditions: Human immunodeficiency virus 1, NL4-3, HEK-293T
row,SMILES,IC50 [µM]
1,C/C1=C\[C@@H]2[C@H](CC[C@@]3(C)O[C@@H]3[C@H]3[C@@H](O)[C@@H](C)C[C@]3(OC(=O)/C=C/c3ccccc3)C1=O)C2(C)C [JOLKINOL B],12.6
